Rtt109 Vps75: inhibitors of Candida albicans Rtt109/Vps75 histone acetyltransferase; Q5AAJ8; 330,000 tested, 0.16% active; purified Rtt109/Vps75, ThioGlo CoA-SH fluorescence, 4 h; inhibition, % at 34.9 µM;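 active = inhibition of at least 50% in every replicate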
Target sequence (Q5AAJ8 whole entry, looked up): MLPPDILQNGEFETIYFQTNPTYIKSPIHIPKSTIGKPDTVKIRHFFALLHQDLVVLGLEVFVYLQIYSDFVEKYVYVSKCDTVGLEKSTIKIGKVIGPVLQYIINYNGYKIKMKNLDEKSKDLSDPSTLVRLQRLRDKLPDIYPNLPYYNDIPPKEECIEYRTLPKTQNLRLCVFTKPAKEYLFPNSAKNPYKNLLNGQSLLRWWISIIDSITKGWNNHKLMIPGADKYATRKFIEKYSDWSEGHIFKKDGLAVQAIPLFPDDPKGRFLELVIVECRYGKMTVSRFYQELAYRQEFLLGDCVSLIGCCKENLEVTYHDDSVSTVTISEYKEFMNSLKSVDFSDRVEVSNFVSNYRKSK
FGF22 binding-1: shifts melting point of recombinant human FGF22; recombinant FGF22 thermal shift, SYPRO orange fluorescence; percent of sucrose octasulfate shift, DMSO zero; activity (Tm shift, normalised), % at 9.99 µM; 340,000 tested, 1.5% active;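 active = mean Tm shift, scaled 0 neutral to 100 positive control, at about 1.3% or above, every replicate too, limit read from the data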
Target sequence (Q9HCT0 whole entry, looked up): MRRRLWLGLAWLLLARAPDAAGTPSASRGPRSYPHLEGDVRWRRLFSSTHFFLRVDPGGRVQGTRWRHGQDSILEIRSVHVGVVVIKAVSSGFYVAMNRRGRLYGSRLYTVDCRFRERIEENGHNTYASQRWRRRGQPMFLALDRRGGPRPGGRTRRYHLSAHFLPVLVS
Efflux pump mplx: antifungal efflux pump inhibition, Nile Red retention. S. cerevisiae Candida pump triplex. inhibition, % at 10 µM. 330,000 tested, 0.44% active. AID 485275;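 active = plate passing quality check with inhibition over a set limit, or well fluorescence over plate mean plus 4 SD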;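 also: Nile Red retained in pooled yeast measured as flow cytometry median fluorescence; 0% = buffer negative control and 100% = Enniatin B positive control; higher means more Nile Red kept so more efflux inhibition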
ASAP1 inh: blocks human ASAP1-stimulated Arf1 GTP hydrolysis; Q9ULH1; GDP FP detection; inhibition, % at 16.5 µM; 360,000 tested, 0.19% active; AID 624377; in the data active = inhibition above about 25%;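 also: 0% = vehicle with enzyme and substrate and 100% = no enzyme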
ARFGAP1 inh: rat ARFGAP1 inhibition. inhibition, % at 16.5 µM. Q62848. 360,000 tested, 0.26% active. AID 651572. Arfgap1-stimulated ARF1 GTP hydrolysis, GDP FP detection;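 active = inhibition above a per-plate limit, mean inhibition of low control wells plus 3 SD, cut at about 25% in these data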;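 also: 0% = DMSO wells with enzyme and 100% = wells lacking Arfgap1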
Target sequence (Q62848 1-136 limits assumed): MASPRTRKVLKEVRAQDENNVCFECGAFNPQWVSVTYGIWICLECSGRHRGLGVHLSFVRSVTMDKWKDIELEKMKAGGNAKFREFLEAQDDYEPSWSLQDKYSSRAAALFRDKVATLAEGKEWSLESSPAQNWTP
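Material: rat Arfgap1 GAP domain (His6, aa 1-136), purified enzyme. Also added: human ARF1(Δ1-17)-GTP substrate. Compound dosing: 16.5 µM single point, 1.26% DMSO. Timing: enzyme reaction 120 min at 25 °C after 20 min preincubation. Signal: GDP detection by fluorescence polarization. Read-out basis: percent inhibition of GAP-stimulated GDP formation, scaled between DMSO and no-Arfgap1 medians.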
FGF22 binding-2: binders of human FGF22 by thermal shift. shares compounds with FGF22 binding-1. recombinant FGF22 thermal shift, SYPRO orange fluorescence. thermal shift activity, °C (ΔTm) at 38 µM. 1,000 tested, 2% active. AID 720646;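 active = fitted rise in melting shift crosses a set limit at or below the top valid dose tested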
FGF22 TSA DP: binders of human FGF22 by thermal shift. shares compounds with FGF22 binding-1. 50 tested, under 10 active. Thermal shift assay, SYPRO orange, melting temperature shift. Tm shift (activity), % at 38 µM. AID 743017;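 active = compounds whose fitted dose curve of melting temperature shift rises past a set threshold within the tested doses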
TSA no protein: shows thermal shift signal without protein, FGF22 counter-screen. shares compounds with FGF22 binding-1. compound-only SYPRO orange thermal shift counter-screen, no protein. AC50, µM (titrated, usually from 38 µM). 1,000 tested, 2% active;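 active = rising signal whose fitted curve reaches the 0.54 level within the top valid dose, showing a melting point, actives reach about 13 µM in these data; inactive = the rest, including activity in the opposite direction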; also: value is where the raw curve crosses a fixed level and not half-maximal
The depositor's hits bear a star; i = inactive; x = no result shown; [ ] = remark or other dose. A selection: hits, their analogues and other compounds. The true share with any hit is near 1.9%.

SMILES	Rtt109 Vps75	FGF22 binding-1	Efflux pump mplx	ASAP1 inh	ARFGAP1 inh	FGF22 binding-2	TSA no protein	others
O=C(N[C@H]1CC[C@H](CCn2cc(C3(O)CCCC3)nn2)O[C@@H]1CO)C1CCCCC1	x	1.8*	x	x	x	0.027[42 µM]	i
CC(C)C[C@H](NC(=O)c1[nH]cnc1C(=O)N[C@@H](C)C(=O)OCc1ccccc1)C(=O)OCc1ccccc1	16.8	-0.2	0.1	0.4	12.3	x	x
O=C(NCC1CCCCC1)c1cccnc1Cl	-7.2	1.5*	-0.1	1.9	2.2	0.226	i
Cn1c(=O)[nH]c(=O)c2c1nc(CN1CCN(c3ccc(F)cc3)CC1)n2CCN1CCOCC1	-5.6	0.0	0.0	1.9	8.1	x	x
C/C(=N\NC(=O)c1ccccc1)c1ccc(N2CCCCC2)cc1	-1.8	0.1	-0.1	18.0	-2.1	x	x
COc1ccc(-c2cn(CC[C@@H]3CC[C@@H](NC(=O)Nc4ccc(F)cc4)[C@H](CO)O3)nn2)cc1	x	x	x	x	x	-0.174[42 µM]	i
CCC1CCCCN1C(=O)CCNC(=O)Cn1cnc2ccccc2c1=O (stereo unspecified)	-3.6	1.4*	-0.5	-0.9	2.1	-0.036	i
COc1ccc(C(=O)N2C[C@H]3[C@@H](c4ccccc42)[C@@H](CO)N3C(=O)c2ccc(F)cc2)cc1	x	1.8*	x	x	x	0.061[42 µM]	i
N#C[C@@H]1[C@H](c2ccc(-c3cccnc3)cc2)[C@H](CO)N1C(=O)Nc1ccc(F)cc1	x	2.7*	x	x	x	0.067[42 µM]	i
S=c1[nH]c2cc3ccccc3cc2[nH]1	3.7	2.1*	0.3	-5.2	8.6	0.069	i
CCCNC(=O)N1CC(=O)N2[C@H](C1)[C@@H](c1ccc(-c3cccc(C)c3)cc1)[C@@H]2CO	x	6.9*	x	x	x	0.222	i
O=C(Nc1nccs1)c1ccc(Br)o1	-1.4	x	0.0	-3.9	-3.3	x	x
O=c1c2[nH]c3ccc(F)cc3c2nc2n1CCS2	-8.7	0.1	0.3	-0.9	11.0	x	x
Cc1ccc2cc(CN(Cc3ccco3)S(=O)(=O)c3c(C)ccc4nsnc34)c(=O)[nH]c2c1	-8.2	x	0.3	0.1	-11.8	x	x
CO[C@@H]1CN(C)C(=O)c2ccc(NC(=O)C3CC3)cc2OC[C@H](C)N(C(=O)CN2CCOCC2)C[C@@H]1C	x	1.4*	x	x	x	0.023	i
O=C(NCCN1CCCC1)c1ccc2c(c1)N(Cc1ccc(F)cc1)C(=O)c1ccccc1S2=O (stereo unspecified)	8.4	-0.1	0.1	12.4	8.1	x	x
CCOc1ccc(N2C(=O)C(CC(=O)Nc3ccccc3)N(Cc3ccccn3)C2=S)cc1 (stereo unspecified)	7.4	1.5*	-0.2	-2.4	-7.8	0.577	i
Cc1nc(Oc2ccccc2)c2ccsc2n1	-2.9	1.4*	0.5	12.0	-20.8	-0.015	i
COc1cc(/C=N/NC(=O)c2[nH]nc3c2CCc2ccccc2-3)ccc1O	10.1	1.7*	-0.1	-7.8	4.3	0.684	i
NC(=O)Nc1ccc(C(=O)OCC(=O)Nc2sccc2C(N)=O)cc1	2.0	1.5*	x	0.1	3.2	0.045	i
CCN1CCc2c(sc(NC(=O)c3ccc(S(=O)(=O)N(CC)c4ccccc4)cc3)c2C(N)=O)C1	-9.0	28.3*	0.1	-0.3	0.0	0.017	i
CCOC(=O)C1(C)CCCN(C(=O)c2ccccc2)C1 (stereo unspecified)	x	0.0	x	0.0	-6.4	x	x
OC[C@H]1Nc2ccc(-c3ccc(F)cc3)cc2[C@@H]2[C@H]1CCN2Cc1ccc(F)cc1	x	0.0	x	x	x	x	x
CC(C)(C)C(=O)NCC12C=CC(O1)C1C(=O)N(c3ccccc3)C(=O)C12 (stereo unspecified)	-0.9	0.2	0.1	-15.0	-7.4	x	x
COC(=O)C[C@@H]1CC[C@H]2[C@H](COc3ccc(NC(=O)c4cccc(Cl)c4)cc3C(=O)N2C)O1	x	0.1	x	x	x	x	x
SMILES	Rtt109 Vps75	FGF22 binding-1	Efflux pump mplx	ASAP1 inh	ARFGAP1 inh	FGF22 binding-2	TSA no protein	others
O=C(COC(=O)Cc1cccs1)Nc1ccccc1F	-5.3	x	-0.1	12.8	16.2	x	x
O=C(NC1CCCCC1)N1CC(=O)N2[C@H](C1)[C@@H](c1ccc(-c3cccc(F)c3)cc1)[C@@H]2CO	x	2.3*	x	x	x	-0.042	i
Cc1ccc(CCNC(=O)CCS(=O)(=O)c2cc3c(cc2C)NC(=O)CO3)cc1	-5.9	0.1	-0.1	-1.8	0.6	x	x
Cc1ccc(NS(=O)(=O)c2ccc3c(c2)NC(=O)C(C)C(=O)N3)c(Br)c1 (stereo unspecified)	-7.6	0.1	-0.1	-7.2	-1.6	x	x
COCCOC(=O)N1C(=O)[C@@]2(c3cc(C#CCNC(N)=O)ccc31)[C@H](c1ccccc1OCCO)N1[C@H](c3ccccc3)[C@H](c3ccccc3)OC(=O)[C@H]1[C@@H]2C(N)=O	x	0.7	x	x	x	x	x
O=C(OCC(=O)c1ccc(Cl)s1)c1ccc2ccccc2n1	-5.0	1.7*	-0.3	10.1	10.1	0.031	i
O=C(c1cccc(NC2=NC3CS(=O)(=O)CC3S2)c1)N1CCN(c2ncccn2)CC1 (stereo unspecified)	-3.3	12.0*	0.0	0.9	-0.7	-0.247	i
Cc1ccccc1OCCSc1nc2ccccc2n1CCC(=O)O	-11.4	-0.2	-0.1	-4.3	-1.2	x	x
O=c1ccc2cc(S(=O)(=O)Nc3ccc(Br)cc3)ccc2o1	-1.2	1.4*	0.1	2.7	3.1	-0.019	i
CN(C)S(=O)(=O)c1ccc(C(=O)NCC2(N3CCCCC3)CCCCC2)cc1	7.5	41.3	0.1	-0.3	-8.2	x	x
COCC(=O)Nc1ccc2c(c1)[C@H]1C[C@@H](CC(=O)NCCN3CCCCC3)O[C@H](CO)[C@H]1O2	x	1.3*	x	x	x	0.065	i
C=CCOc1ccc2c(c1)C(=NO)c1cc(OCC=C)ccc1-2	0.2	13.7*	0.1	14.2	17.6	-0.102	i
COc1ccc([N+](=O)[O-])cc1/C=N/Nc1nn[nH]n1	1.2	1.5*	-0.1	-4.9	-2.3	-0.04	i
COCC(=O)N1CC(=O)N2[C@H](CO)[C@H](c3ccc(Br)cc3)[C@H]2C1	x	1.6*	x	x	x	0.074	i
Cc1ccccc1-c1ccc([C@H]2[C@@H](CO)N3CCCCN(Cc4cccnc4)C[C@H]23)cc1	x	1.3*	x	x	x	-0.039[42 µM]	i
CCOc1cccc(C(=O)Nc2ccc3[nH]ncc3c2)c1	9.5	1.6*	0.0	2.4	5.4	-0.074	i	FGF22 TSA DP=-0.2
S=C(Nc1ccc(Cl)cc1)Nc1ccc2cn[nH]c2c1	9.3	1.9*	0.3	7.9	6.8	0.258	i

Screens (PubChem)
